This is a sample that favours compounds with a hit; in the whole collection about 2.2% have one here.
PPC-1+TRAIL kill = kills PPC-1 cancer cells in the presence of TRAIL. cell killing (% activity), % at 4 µM or 5 µM. PPC-1 cells + TRAIL, ATPLite viability luminescence. AID 1443. hit rate 0.41% among 220,000;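 active means cell killing above 50% in the first pass at 4 µM, then a duplicate retest at 5 µM averaging 50% or more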
FLuc inh counter = counter-screen for luciferase assay inhibitors: firefly luciferase inhibition; ATPLite firefly luciferase biochemical luminescence, 10 min; inhibition, % at 10 µM; hit rate 1.5% among 200,000; AID 1006;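 active means inhibition above about 50% when tested at 10 µM, limit read from the data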
Target sequence (P08659 whole entry, looked up): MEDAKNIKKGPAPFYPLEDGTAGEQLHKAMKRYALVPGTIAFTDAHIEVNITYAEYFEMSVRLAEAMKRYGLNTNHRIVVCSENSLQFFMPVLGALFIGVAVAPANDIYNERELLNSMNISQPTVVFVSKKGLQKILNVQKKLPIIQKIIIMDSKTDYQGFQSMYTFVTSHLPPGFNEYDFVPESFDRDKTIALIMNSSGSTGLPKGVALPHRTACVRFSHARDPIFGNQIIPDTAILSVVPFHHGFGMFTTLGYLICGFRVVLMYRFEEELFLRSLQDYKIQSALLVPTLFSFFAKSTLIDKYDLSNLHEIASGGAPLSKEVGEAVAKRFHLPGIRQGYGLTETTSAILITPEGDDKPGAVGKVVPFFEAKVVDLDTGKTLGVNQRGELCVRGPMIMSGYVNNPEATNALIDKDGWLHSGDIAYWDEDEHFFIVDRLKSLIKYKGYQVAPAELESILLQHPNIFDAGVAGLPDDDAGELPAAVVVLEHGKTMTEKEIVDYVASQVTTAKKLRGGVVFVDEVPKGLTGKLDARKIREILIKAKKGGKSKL
STAT3 blocker = reduces IL-6 driven STAT3 reporter signal. U3A cells, IL-6 STAT3-luciferase reporter, luminescence; host cell line lacks STAT1. inhibition, % at 5.5 µM. hit rate 0.89% among 190,000. AID 862;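 active means inhibition above the mean inhibition across all screened compounds plus 3 SD, cut at about 44% in these data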
C8 TRAIL sens = sensitizes caspase-8 expressing cells to TRAIL; NB7+C8 cells + TRAIL, ATPlite viability luminescence; inhibition (viability loss, TRAIL sensitization), % at 10 µM; hit rate 1% among 360,000;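 active means compounds causing at least 50% loss of cell viability in the single-dose screen, relative to plate controls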
HSP90 inh = blocks HSP90-mediated luciferase refolding in reticulocyte lysate. hit rate 0.91% among 290,000. Rabbit reticulocyte lysate, luciferase refolding luminescence, 3 h. inhibition, % at 5.6 µM;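 active means inhibition above the screen-wide mean plus 3 SD, computed separately per campaign, cut at about 16% in these data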;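 further: inhibitors lower the luminescence because luciferase stays unfolded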
FLuc stim CS = firefly luciferase counter-screen for stimulation assays. AID 1027. ATPlite luciferase biochemical, luminescence, 10 min; 0 = ATP-free wells, 1 = DMSO control. 200,000 tested, under 10 active. activation factor at 10 µM;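 active means luciferase activation factor, scaled between plate controls, of at least 2 with compound at 10 µM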
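Assay system: Luciferase/luciferin detection reagent, cell-free biochemical luciferase assay / Also added: ATP substrate / Schedule: 10 min at ambient temperature / Measured by: luminescence measurement of luciferase light output / Benchmarks: low control with PBS replacing ATP, high control enzyme plus ATP without compound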
HSP90 inh confirm = HSP90 inhibition, confirmation assay; rabbit reticulocyte lysate, luciferase refolding luminescence, 3 h; AID 1846; inhibition, % at 5.9 µM; shares compounds with HSP90 inh; hit rate 64% among 2,300; in the data active means inhibition above about 18%
luciferase ctr = counter-screen for HSP90 inhibitors: inhibitors of firefly luciferase. shares compounds with HSP90 inh. purified native firefly luciferase, luminescence. inhibition, % at 5.9 µM. hit rate 48% among 2,300;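 active means inhibition above the mean inhibition of all tested sample wells plus 3 SD, cut at about 10% in these data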
Hits are given with their value; 0 = inactive; - = no result shown.

SMILES	PPC-1+TRAIL kill	FLuc inh counter	STAT3 blocker	C8 TRAIL sens	HSP90 inh	FLuc stim CS	HSP90 inh confirm	luciferase ctr
O=C(NCCCN1CCOCC1)c1cccs1	0	0	0	0	0	0	-	-
Cc1nc(N)sc1-c1csc(NCc2ccccc2)n1	0	0	0	0	56	0	0	0
CC(C)N(CCCNC(=O)c1ccc(CS(=O)(=O)c2c(Cl)cccc2Cl)o1)Cc1ccccc1	-	-	-	0	0	-	-	-
CCCc1ccc(C(=O)O/N=C(\N)c2ccccn2)cc1	-	-	-	89.3	77.8	-	75.2	89.2
CC(C)OC(=O)C(C)Nc1ccc(F)c(Cl)c1 (stereo unspecified)	0	-	-	0	0	-	-	-
CC(=O)CC(=O)Nc1nc(C)cc(C)n1	0	0	0	0	27	0	0	0
CCC(=O)N1CCc2cc(S(=O)(=O)NC(C(=O)NCc3ccc(C)cc3)C(C)C)ccc21 (stereo unspecified)	0	0	0	0	0	0	-	-
Cn1c(/C=N/O)nc2ccccc21	0	-	-	0	0	-	-	-
Cc1ccc(S(=O)(=O)/N=C2\C=C(Nc3cccc(C(=O)O)c3)C(=O)c3ccccc32)cc1	-	-	-	0	96	-	92	0
Cc1ccc(S(=O)(=O)/N=C2/C=C(Sc3ncn[nH]3)C(=O)c3ccccc32)c(C)c1	0	0	0	-	85	0	44	38
CCc1nnc(N/N=C/c2ccc(-c3ccc([N+](=O)[O-])cc3)o2)n1N	0	0	0	0	35.9	0	0	0
CC(=O)C1=C(O)C(=Cc2ccccc2)OC1=O	-	-	-	0	-	-	-	-
Cc1cc[n+](-c2[nH]c(=O)sc2/C=N/N=C(\[O-])c2ccccc2)cc1C	0	0	0	0	18	0	0	0
CC(=O)Oc1cc(OC(C)=O)c2c(C)cc(=O)oc2c1	0	0	0	0	21	0	0	0
N#Cc1cccc(-c2csc(C(O)(c3ccccc3)C(F)(F)F)n2)c1 (stereo unspecified)	-	-	-	0	-	-	-	-
COc1cccc(Sc2nc(-c3ccccc3)ncc2S(C)(=O)=O)c1	-	-	-	0	26.5	-	0	14.2
Cc1ccc(C(=O)O/N=C(\N)c2ccccn2)c(Cl)c1	-	-	-	90.6	94.0	-	96.0	90.9
CCC1CCCCN1C(=O)COc1ccc(F)cc1 (stereo unspecified)	0	0	0	0	0	0	-	-
CCSc1nnc(NC(=O)c2nc(S(=O)(=O)Cc3ccc(F)cc3)ncc2Cl)s1	-	-	-	0	0	-	-	-
CCN(CC)C(=O)C1=C(C)N(Cc2ccccc2)C(=O)C(CC(=O)NCc2cccs2)C1 (stereo unspecified)	-	-	-	0	-	-	-	-
CCCS(=O)(=O)c1nc(S(=O)(=O)c2ccc(C)cc2)c(N2CCN(CC)CC2)s1	-	-	-	0	0	-	-	-
N/C(=N\OC(=O)c1ccc([N+](=O)[O-])cc1Cl)c1ccccn1	-	-	-	88.1	66.5	-	60.6	89.7
CCCCc1nnc(NC(=O)CSc2nc(=O)cc(N)n2-c2cccc(C)c2)s1	0	0	0	0	33	0	0	0
CN(C(=O)CSc1nnc(Nc2ccccc2)s1)c1c(N)n(Cc2ccccc2)c(=O)[nH]c1=O	0	0	0	0	0	0	-	-
O=C(NCCO)C1CCN(C(=O)c2ccc(-c3ccccc3)cc2)CC1	0	0	0	0	0	0	-	-
COc1ccc(Cc2c(C3CCCCC3)nc3c(C)cc(Br)cn23)c(C)c1	-	-	-	0	-	-	-	-
Cc1c(/C(O)=C2/C(=O)C(=O)N(Cc3cccnc3)C2c2cccs2)cnn1-c1ccccc1 (stereo unspecified)	0	0	0	0	55	0	55	53
CSc1ccc(NC(=O)Nc2cc(C)ccn2)cc1	0	-	-	55	0	-	55	49
Cc1ccc(CSCC(Nc2ccc(C(=O)O)cc2[N+](=O)[O-])C(=O)O)cc1 (stereo unspecified)	0	0	0	0	25	0	0	0
CCc1nn(C(CC)C(=O)NCCc2ccc(OC)cc2OC)c(=O)c2cc3occc3n12 (stereo unspecified)	-	-	-	0	0	-	-	-

Screens: PubChem, several laboratories
